Experimental data taken from ChEMBL document CHEMBL1146194, “The Anti-Trypanosoma cruzi activity of posaconazole in a murine model of acute Chagas' disease is less dependent on gamma interferon than that of benznidazole” (2007).

Assays:
Format in all cases: functional
Mus musculus [1] = assay: Mortality rate in Trypanosoma cruzi Y infected wild type C57BL/6 mouse Chagas disease model at 100 mg/kg, po after 20 days
Procedure, shortened: (§1)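 Male C57BL/6 mice aged 8–10 weeks (wild-type or cytokine KO) were infected i.p. with 5,000 Y-strain blood trypomastigotes. Treatment was oral, 100 mg/kg once daily in water with arabic gum, from 4 dpi for 20 consecutive days. Deaths were recorded up to 60 dpi, and mortality was given as deaths/total. Mean survival time assigned survivors a death time of exactly 60 days. Log rank and Peto-Peto-Wilcoxon tests were used.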

Mus musculus [2] = assay: Mortality rate in Trypanosoma cruzi Y infected IFN-gamma knock out C57BL/6 mouse Chagas disease model at 100 mg/kg, po after 20 days; procedure, shortened: as §1
Mus musculus [3] = assay: Mortality rate in Trypanosoma cruzi Y infected IL12 knock out C57BL/6 mouse Chagas disease model at 100 mg/kg, po after 20 days; procedure, shortened: as §1
Mus musculus [4] = assay: Effect on survival in Trypanosoma cruzi Y infected C57BL/6 mouse Chagas disease model assessed as mean survival time at 100 mg/kg, po after 20 days; procedure, shortened: as §1
Mus musculus [5] = assay: Effect on survival in Trypanosoma cruzi Y infected IFN-gamma knock out C57BL/6 mouse Chagas disease model assessed as mean survival time at 100 mg/kg, po after 20 days; procedure, shortened: as §1
Mus musculus [6] = assay: Effect on survival in Trypanosoma cruzi Y infected IL12 knock out C57BL/6 mouse Chagas disease model assessed as mean survival time at 100 mg/kg, po after 20 days; procedure, shortened: as §1
Trypanosoma cruzi [7] = assay: Antimicrobial activity against Trypanosoma cruzi Y infected wild type C57BL/6 mouse Chagas disease model assessed as percent of cured mouse at 100 mg/kg, po after 20 days
Procedure, shortened: (§2)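 Male mice, 8–10 weeks, infected i.p. with 5,000 blood trypomastigotes (Y strain, passaged in Swiss-Webster mice). From 4 dpi, dosed orally once daily for 20 consecutive days in water with arabic gum. Fresh tail blood examined to 60 dpi. Aparasitemic mice were then bled (0.5 ml), and blood was cultured in LIT medium at 28°C for 30–60 days. Cure means negative by both methods.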

Trypanosoma cruzi [8] = assay: Antimicrobial activity against Trypanosoma cruzi Y infected IFN-gamma knock out C57BL/6 mouse Chagas disease model assessed as percent of cured mouse at 100 mg/kg, po after 20 days; procedure, shortened: as §2
Trypanosoma cruzi [9] = assay: Antimicrobial activity against Trypanosoma cruzi Y infected IL12 knock out C57BL/6 mouse Chagas disease model assessed as percent of cured mouse at 100 mg/kg, po after 20 days; procedure, shortened: as §2
Mus musculus [10] = assay: Mortality rate in Trypanosoma cruzi Y infected wild type C57BL/6 mouse Chagas disease model at 20 mg/kg, po twice daily after 20 days
Procedure, shortened: (§3)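 Male C57BL/6 mice aged 8–10 weeks (wild-type or cytokine KO) were infected i.p. with 5,000 Y-strain blood trypomastigotes. From 4 dpi they received 20 mg/kg/day orally, split into two daily doses, for 20 days, in 2% methylcellulose with 0.5% Tween 80. Deaths were tracked to 60 dpi, and mortality was given as deaths/total. Mean survival time counted survivors as dying at 60 days. Log rank and Peto-Peto-Wilcoxon tests were used.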

Mus musculus [11] = assay: Mortality rate in Trypanosoma cruzi Y infected IFN-gamma knock out C57BL/6 mouse Chagas disease model at 20 mg/kg, po twice daily after 20 days; procedure, shortened: as §3
Mus musculus [12] = assay: Mortality rate in Trypanosoma cruzi Y infected IL12 knock out C57BL/6 mouse Chagas disease model at 20 mg/kg, po twice daily after 20 days; procedure, shortened: as §3
Mus musculus [13] = assay: Effect on survival in Trypanosoma cruzi Y infected C57BL/6 mouse Chagas disease model assessed as mean survival time at 20 mg/kg, po twice daily after 20 days; procedure, shortened: as §3
Mus musculus [14] = assay: Effect on survival in Trypanosoma cruzi Y infected IFN-gamma knock out C57BL/6 mouse Chagas disease model assessed as mean survival time at 20 mg/kg, po twice daily after 20 days; procedure, shortened: as §3
Mus musculus [15] = assay: Effect on survival in Trypanosoma cruzi Y infected IL12 knock out C57BL/6 mouse Chagas disease model assessed as mean survival time at 20 mg/kg, po twice daily after 20 days; procedure, shortened: as §3
Trypanosoma cruzi [16] = assay: Antimicrobial activity against Trypanosoma cruzi Y infected wild type C57BL/6 mouse Chagas disease model assessed as percent of cured mouse at 20 mg/kg, po twice daily after 20 days
Procedure, shortened: (§4)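 Male C57BL/6 mice aged 8–10 weeks (wild-type, IL-12p40 KO or IFN-γ KO) were infected i.p. with 5,000 blood trypomastigotes of the Y strain. From 4 dpi they were dosed orally at 20 mg/kg/day, split into two daily doses, for 20 consecutive days, in 2% methylcellulose with 0.5% Tween 80. Mice negative on fresh blood at 60 dpi had 0.5 ml orbital blood cultured in LIT medium at 28°C for 30–60 days. Cure meant negative on both tests.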

Trypanosoma cruzi [17] = assay: Antimicrobial activity against Trypanosoma cruzi Y infected IFN-gamma knock out C57BL/6 mouse Chagas disease model assessed as percent of cured mouse at 20 mg/kg, po twice daily after 20 days; procedure, shortened: as §4
Trypanosoma cruzi [18] = assay: Antimicrobial activity against Trypanosoma cruzi Y infected IL12 knock out C57BL/6 mouse Chagas disease model assessed as percent of cured mouse at 20 mg/kg, po twice daily after 20 days; procedure, shortened: as §4

Row | SMILES | Activity (Mus musculus [1]) [%] | Activity (Mus musculus [2]) [%] | Activity (Mus musculus [3]) [%] | MST (Mus musculus [4]) [days] | MST (Mus musculus [5]) [days] | MST (Mus musculus [6]) [days] | Activity (Trypanosoma cruzi [7]) [%] | Activity (Trypanosoma cruzi [8]) [%] | Activity (Trypanosoma cruzi [9]) [%] | Activity (Mus musculus [10]) [%] | Activity (Mus musculus [11]) [%] | Activity (Mus musculus [12]) [%] | MST (Mus musculus [13]) [days] | MST (Mus musculus [14]) [days] | MST (Mus musculus [15]) [days] | Activity (Trypanosoma cruzi [16]) [%] | Activity (Trypanosoma cruzi [17]) [%] | Activity (Trypanosoma cruzi [18]) [%]
1 | O=C(Cn1ccnc1[N+](=O)[O-])NCc1ccccc1 [BENZNIDAZOLE] | 0 | 100 | 17 | >60 | 42.1 | 59.6 | 86 | 0 | 39 |  |  |  |  |  |  |  |  | 
2 | CC[C@@H]([C@H](C)O)n1ncn(-c2ccc(N3CCN(c4ccc(OC[C@@H]5CO[C@@](Cn6cncn6)(c6ccc(F)cc6F)C5)cc4)CC3)cc2)c1=O [POSACONAZOLE] |  |  |  |  |  |  |  |  |  | 0 | 30 | 23 | >60 | 52.1 | 59.2 | 89 | 15 | 35
